# Experimental data as given in ChEMBL document CHEMBL3351600, “Sulfur, selenium and tellurium pseudopeptides: synthesis and biological evaluation” (Bioorg Med Chem, 2014).
# Tests used:
# ACHN = test: Growth inhibition of human ACHN cells after 48 hrs; format: functional
# How it was run: (§1)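 NCI-60 human tumour cell line panel screen run at the US National Cancer Institute under its standard cytotoxicity protocol. It covers leukaemia, NSCLC, colon, CNS, melanoma, ovarian, renal, prostate and breast lines. An initial single-dose test was followed by five-dose testing with 48 h compound exposure.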
# CAKI-1 = test: Growth inhibition of human CAKI-1 cells after 48 hrs; format: functional; settings: CAKI-1, 48 h; how it was run: as §1
# SN12C = test: Growth inhibition of human SN12C cells after 48 hrs; format: functional
# How it was run: (§2)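 Run by the NCI 58-cell-line screen under its standard cytotoxicity protocol. Compounds were first tested at a single dose, then at five doses. Cells were exposed to compound for 48 h.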
# [1] = Growth inhibition of human UO31 cells after 48 hrs; format: functional; settings: UO-31, 48 h; how it was run: as §2
# [2] = Growth inhibition of human PC3 cells after 48 hrs; format: functional; settings: PC-3, 48 h; how it was run: as §1
# MCF7 = test: Growth inhibition of human MCF7 cells after 48 hrs; format: functional; settings: MCF7, 48 h; how it was run: as §1
# MDA-MB-231 = test: Growth inhibition of human MDA-MB-231 cells after 48 hrs; format: functional; settings: MDA-MB-231, 48 h; how it was run: as §1
# [3] = Growth inhibition of human BT549 cells after 48 hrs; format: functional; settings: BT-549, 48 h; how it was run: as §1
# MDA-MB-468 = test: Growth inhibition of human MDA-MB-468 cells after 48 hrs; format: functional; settings: MDA-MB-468, 48 h; how it was run: as §1
# [4] = Cytotoxicity against human fibroblasts assessed as cell viability after 24 hrs incubation by MTT assay; format: cell-based; settings: Fibroblast
# How it was run: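 Cell lines came from DSMZ; primary human fibroblasts served as non-cancer controls. Cells were grown in medium with 10% FCS, seeded at 50,000 cells/ml, and grown 2 days at 37 °C, 10% CO2. Serial dilutions were then added for 24 h. MTT (final 0.5 mg/ml) was added for 2 h. Formazan was pelleted, PBS-washed, dissolved in isopropanol/0.4% HCl and read at 590 nm. Two parallel experiments were run. IC50 was taken as the concentration giving 50% of untreated-control absorbance.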
# Mycolicibacterium phlei = test: Antimicrobial activity against Mycobacterium phlei assessed as inhibition at 20 ug/6 mm disk after 1 to 2 days by agar diffusion assay; format: functional
# How it was run: (§3)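 Standard agar diffusion: 6-mm paper disks loaded with 20 µg of compound were placed on inoculated plates. Inhibition-zone diameter (mm) was read after 1 and 2 days of growth.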
# Micrococcus luteus = test: Antimicrobial activity against Micrococcus luteus assessed as inhibition at 20 ug/6 mm disk after 1 to 2 days by agar diffusion assay; format: functional; how it was run: as §3
# Staphylococcus aureus = test: Antimicrobial activity against Staphylococcus aureus assessed as inhibition at 20 ug/6 mm disk after 1 to 2 days by agar diffusion assay; format: functional; how it was run: as §3
# Pseudomonas aeruginosa = test: Antimicrobial activity against Pseudomonas aeruginosa assessed as inhibition at 20 ug/6 mm disk after 1 to 2 days by agar diffusion assay; format: functional; how it was run: as §3
# Escherichia coli = test: Antimicrobial activity against Escherichia coli tolC assessed as inhibition at 20 ug/6 mm disk after 1 to 2 days by agar diffusion assay; format: functional; how it was run: as §3
# NCI-H23 = test: Growth inhibition of human NCI-H23 cells after 48 hrs; format: functional; settings: NCI-H23, 48 h; how it was run: as §1
# NCI-H460 = test: Growth inhibition of human NCI-H460 cells after 48 hrs; format: functional; settings: NCI-H460, 48 h; how it was run: as §1
# NCI-H522 = test: Growth inhibition of human NCI-H522 cells after 48 hrs; format: functional; settings: NCI-H522, 48 h; how it was run: as §1
# [5] = Growth inhibition of human HCT116 cells after 48 hrs; format: functional; settings: HCT-116, 48 h; how it was run: as §1
# HT-29 = test: Growth inhibition of human HT-29 cells after 48 hrs; format: functional; settings: HT-29, 48 h; how it was run: as §1
# SF-268 = test: Growth inhibition of human SF268 cells after 48 hrs; format: functional; settings: SF-268, 48 h; how it was run: as §1
# [6] = Growth inhibition of human SF539 cells after 48 hrs; format: functional; settings: SF-539, 48 h; how it was run: as §1
# SNB-19 = test: Growth inhibition of human SNB19 cells after 48 hrs; format: functional; settings: SNB-19, 48 h; how it was run: as §2
# M14 = test: Growth inhibition of human M14 cells after 48 hrs; format: functional; settings: M14, 48 h; how it was run: as §1
# SK-MEL-2 = test: Growth inhibition of human SK-MEL-2 cells after 48 hrs; format: functional; settings: SK-MEL-2, 48 h; how it was run: as §1
# [7] = Growth inhibition of human UACC257 cells after 48 hrs; format: functional; settings: UACC-257, 48 h; how it was run: as §2
# [8] = Growth inhibition of human UACC62 cells after 48 hrs; format: functional; settings: UACC-62, 48 h; how it was run: as §2
# [9] = Growth inhibition of human OVCAR4 cells after 48 hrs; format: functional; settings: OVCAR-4, 48 h; how it was run: as §1
# [10] = Growth inhibition of human OVCAR8 cells after 48 hrs; format: functional; settings: OVCAR-8, 48 h; how it was run: as §1
# [11] = Growth inhibition of human NCI-ADR-RES cells after 48 hrs; format: functional; how it was run: as §1
# SK-OV-3 = test: Growth inhibition of human SKOV3 cells after 48 hrs; format: functional; settings: SK-OV-3, 48 h; how it was run: as §2
# [12] = read-out: pLC50 (the source's name) (converted)
structure (smiles),measurement,setting,value
COc1ccc(N(CC(=O)NCCC[Te]c2ccccc2)C(=O)CNC(=O)OC(C)(C)C)cc1,GI50,ACHN,1.55 µM
same,LC50,ACHN,> 100 µM
same,TGI,ACHN; read-out: pTGI (converted),8.71 µM
same,GI50,CAKI-1,2.09 µM
same,LC50,CAKI-1,> 100 µM
same,TGI,CAKI-1; read-out: pTGI (converted),5.62 µM
same,GI50,SN12C,2.04 µM
same,LC50,SN12C,> 100 µM
same,TGI,SN12C; read-out: pTGI (converted),5.01 µM
same,GI50,[1],2.4 µM
same,LC50,[1],> 100 µM
same,TGI,[1]; read-out: pTGI (converted),9.12 µM
same,GI50,[2],1.7 µM
same,LC50,[2],> 100 µM
same,TGI,[2]; read-out: pTGI (converted),10 µM
same,GI50,MCF7,2.57 µM
same,LC50 (concentration killing 50% of cells),MCF7,37.2 µM
same,TGI,MCF7; read-out: pTGI (converted),7.59 µM
same,GI50,MDA-MB-231,1.91 µM
same,TGI,MDA-MB-231; read-out: pTGI (converted),3.89 µM
same,GI50,[3],1.7 µM
same,LC50 (concentration killing 50% of cells),[3],> 100 µM
same,TGI,[3]; read-out: pTGI (converted),4.9 µM
same,GI50,MDA-MB-468,3.16 µM
same,LC50,MDA-MB-468,60.3 µM
same,TGI,MDA-MB-468; read-out: pTGI (converted),11 µM
same,IC50,[4],25 µM
same,diameter of the inhibition zone (DIZ),Mycolicibacterium phlei,12 mm
same,diameter of the inhibition zone (DIZ),Micrococcus luteus,7 mm
same,diameter of the inhibition zone (DIZ),Staphylococcus aureus,10 mm
same,diameter of the inhibition zone (DIZ),Pseudomonas aeruginosa,10 mm
same,diameter of the inhibition zone (DIZ),Escherichia coli,12 mm
same,GI50,NCI-H23,2.51 µM
same,CC50,NCI-H23; [12],> 100 µM
same,TGI,NCI-H23; read-out: pTGI (converted),6.61 µM
same,GI50,NCI-H460,0.447 µM
same,CC50,NCI-H460; [12],7.59 µM
same,TGI,NCI-H460; read-out: pTGI (converted),1.86 µM
same,GI50,NCI-H522,2.57 µM
same,CC50,NCI-H522; [12],56.2 µM
same,TGI,NCI-H522; read-out: pTGI (converted),10.5 µM
same,GI50,[5],2.09 µM
same,CC50,[5]; [12],49 µM
same,TGI,[5]; read-out: pTGI (converted),6.46 µM
same,GI50,HT-29,3.8 µM
same,CC50,HT-29; [12],> 100 µM
same,TGI,HT-29; read-out: pTGI (converted),13.8 µM
same,GI50,SF-268,2.69 µM
same,CC50,SF-268; [12],100 µM
same,TGI,SF-268; read-out: pTGI (converted),7.59 µM
same,GI50,[6],2.14 µM
same,CC50,[6]; [12],15.8 µM
same,TGI,[6]; read-out: pTGI (converted),4.79 µM
same,GI50,SNB-19,8.71 µM
same,CC50,SNB-19; [12],> 100 µM
same,TGI,SNB-19; read-out: pTGI (converted),9.55 µM
same,GI50,M14,3.55 µM
same,CC50,M14; [12],45.7 µM
same,TGI,M14; read-out: pTGI (converted),10.7 µM
same,GI50,SK-MEL-2,3.02 µM
same,CC50,SK-MEL-2; [12],> 100 µM
same,TGI,SK-MEL-2; read-out: pTGI (converted),6.76 µM
same,GI50,[7],8.51 µM
same,CC50,[7]; [12],61.7 µM
same,TGI,[7]; read-out: pTGI (converted),24 µM
same,GI50,[8],1.66 µM
same,CC50,[8]; [12],8.71 µM
same,TGI,[8]; read-out: pTGI (converted),3.8 µM
same,GI50,[9],22.4 µM
same,LC50,[9],> 100 µM
same,TGI,[9]; read-out: pTGI (converted),> 100 µM
same,GI50,[10],2.4 µM
same,LC50,[10],> 100 µM
same,TGI,[10]; read-out: pTGI (converted),6.92 µM
same,GI50,[11],2.88 µM
same,LC50,[11],> 100 µM
same,TGI,[11]; read-out: pTGI (converted),7.24 µM
same,GI50,SK-OV-3,2.34 µM
same,CC50,SK-OV-3; [12],10 µM
same,TGI,SK-OV-3; read-out: pTGI (converted),4.79 µM
